What was measured:
Acinetobacter baumannii [1] = experiment: Antibacterial activity against Acinetobacter baumannii ATCC 17978 after 16 to 18 hrs by microbroth dilution method; assay type: functional
Summary of the method: (§1)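 Broth microdilution in Mueller–Hinton broth following CLSI recommendations. Strains came from ATCC or CCUG collections or the authors' clinical isolates. Compounds were dissolved in DMSO as a 100 mg/ml stock and then diluted in culture medium. Inoculum was 5 × 10⁴ CFU/well. MIC was read after 16–18 h incubation at 35–37 °C.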

Aeromonas hydrophila = experiment: Antibacterial activity against Aeromonas hydrophila ATCC 7966 after 16 to 18 hrs by microbroth dilution method; assay type: functional; summary of the method: as §1
[2] = test system: Elizabethkingia meningoseptica; experiment: Antibacterial activity against Elizabethkingia meningoseptica CCUG 4310 after 16 to 18 hrs by microbroth dilution method; assay type: functional; summary of the method: as §1
Escherichia coli = experiment: Antibacterial activity against Escherichia coli CCUGT after 16 to 18 hrs by microbroth dilution method; assay type: functional; summary of the method: as §1
Klebsiella pneumoniae [3] = experiment: Antibacterial activity against Klebsiella pneumoniae ATCC 13833 after 16 to 18 hrs by microbroth dilution method; assay type: functional; summary of the method: as §1
Pseudomonas aeruginosa [4] = experiment: Antibacterial activity against Pseudomonas aeruginosa ATCC 27853 after 16 to 18 hrs by microbroth dilution method; assay type: functional; summary of the method: as §1
Bacillus subtilis = experiment: Antibacterial activity against Bacillus subtilis ATCC 6633 after 16 to 18 hrs by microbroth dilution method; assay type: functional; summary of the method: as §1
Enterococcus faecalis = experiment: Antibacterial activity against Enterococcus faecalis ATCC 19433 after 16 to 18 hrs by microbroth dilution method; assay type: functional; summary of the method: as §1
Staphylococcus aureus [5] = experiment: Antibacterial activity against Staphylococcus aureus ATCC 25923 after 16 to 18 hrs by microbroth dilution method; assay type: functional
Summary of the method: (§2)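 Broth microdilution MIC per CLSI in Mueller–Hinton broth. Inoculum 5 × 10⁴ CFU/well. Compounds dissolved in DMSO at 100 mg/ml, then diluted in culture medium. Plates incubated 16–18 h at 35–37 °C before reading the MIC. Strains were taken from ATCC or CCUG collections or from the authors' clinical isolate collection.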

[6] = test system: Staphylococcus epidermidis; experiment: Antibacterial activity against Staphylococcus epidermidis ATCC 14990 after 16 to 18 hrs by microbroth dilution method; assay type: functional; summary of the method: as §1
Streptococcus pyogenes = experiment: Antibacterial activity against Streptococcus pyogenes ATCC 12344 after 16 to 18 hrs by microbroth dilution method; assay type: functional; summary of the method: as §1
Acinetobacter baumannii [7] = experiment: Antibacterial activity against penicillin/expanded-spectrum cephalosporin/carbapenem/aztreonam/aminoglycoside/fluoroquinolone/fosfomycin/trimethoprim/sulfamethoxazole-resistant Acinetobacter baumannii AC-54/97 after 16 to 18 hrs by microbroth dilution method; assay type: functional; summary of the method: as §2
[8] = test system: Achromobacter xylosoxidans; experiment: Antibacterial activity against penicillin/expanded-spectrum cephalosporin/carbapenem/aminoglycoside-resistant Achromobacter xylosoxidans AX 22 after 16 to 18 hrs by microbroth dilution method; assay type: functional; summary of the method: as §2
Alcaligenes faecalis = experiment: Antibacterial activity against expanded-spectrum cephalosporin/carbapenem/monobactam-resistant Alcaligenes faecalis 424/98 after 16 to 18 hrs by microbroth dilution method; assay type: functional; summary of the method: as §2
Enterobacter cloacae = experiment: Antibacterial activity against penicillin/CEPH/carbapenem/aminoglycoside/fluoroquinolone-resistant Enterobacter cloacae VA-417/02 after 16 to 18 hrs by microbroth dilution method; assay type: functional; summary of the method: as §2
Klebsiella pneumoniae [9] = experiment: Antibacterial activity against penicillin/expanded-spectrum cephalosporin/carbapenem/aminoglycoside/fluoroquinolone/trimethoprim/sulfamethoxazole-resistant Klebsiella pneumoniae 7023 after 16 to 18 hrs by microbroth dilution method; assay type: functional; summary of the method: as §2
Pseudomonas aeruginosa [10] = experiment: Antibacterial activity against penicillin/expanded-spectrum cephalosporin/carbapenem/aminoglycoside-resistant Pseudomonas aeruginosa 101/1477 after 16 to 18 hrs by microbroth dilution method; assay type: functional; summary of the method: as §2
Pseudomonas aeruginosa [11] = experiment: Antibacterial activity against penicillin/expanded-spectrum cephalosporin/carbapenem/monobactam/aminoglycoside/fluoroquinolone-resistant Pseudomonas aeruginosa VR-143/97 after 16 to 18 hrs by microbroth dilution method; assay type: functional; summary of the method: as §2
[12] = test system: Stenotrophomonas maltophilia; experiment: Antibacterial activity against penicillin/expanded-spectrum cephalosporin/carbapenem/monobactam/aminoglycoside/trimethoprim/sulfamethoxazole/fosfomycin-resistant Stenotrophomonas maltophilia 634/08 after 16 to 18 hrs by microbroth dilution method; assay type: functional; summary of the method: as §2
Staphylococcus aureus [13] = experiment: Antibacterial activity against penicillin-resistant Staphylococcus aureus ATCC 43300 after 16 to 18 hrs by microbroth dilution method; assay type: functional; summary of the method: as §2
Staphylococcus aureus [14] = experiment: Antibacterial activity against glycopeptide-resistant Staphylococcus aureus ATCC 700699 (VanA) after 16 to 18 hrs by microbroth dilution method; assay type: functional; summary of the method: as §2
[15] = test system: Staphylococcus haemolyticus; experiment: Antibacterial activity against aminoglycoside-resistant Staphylococcus haemolyticus SI-6/2011 after 16 to 18 hrs by microbroth dilution method; assay type: functional; summary of the method: as §2
Staphylococcus warneri = experiment: Antibacterial activity against penicillin/aminoglycoside-resistant Staphylococcus warneri SI-5/2011 after 16 to 18 hrs by microbroth dilution method; assay type: functional; summary of the method: as §2
Staphylococcus hominis = experiment: Antibacterial activity against linezolid-resistant Staphylococcus hominis SI-7/2011 after 16 to 18 hrs by microbroth dilution method; assay type: functional; summary of the method: as §2
[16] = Apparent permeability of the compound at pH 7.4 after 5 hrs by PAMPA; assay type: physicochemical
Summary of the method: (§3)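 Parallel artificial membrane permeability assay run at physiological pH 7.4 and at alkaline pH 10.0, the duodenal-like condition, as a gastrointestinal permeability model. Apparent permeability (P_app) is reported in nm/s, together with the percentage of compound retained in the membrane.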

[17] = Apparent permeability of the compound at pH 10.0 after 5 hrs by PAMPA; assay type: physicochemical; summary of the method: as §3
[18] = Apparent permeability of the compound assessed as membrane retention at pH 7.4 after 5 hrs by PAMPA; assay type: physicochemical; conditions: pH 7.4, 5 h; summary of the method: as §3
[19] = Apparent permeability of the compound assessed as membrane retention at pH 10.0 after 5 hrs by PAMPA; assay type: physicochemical; conditions: pH 10, 5 h; summary of the method: as §3
[20] = Solubility of the compound in pure water at 1.2 mg after 24 to 36 hrs by LC-MS/MS analysis; assay type: physicochemical
[21] = Metabolic stability in human liver microsomes after 60 mins by LC-UV-MS analysis; assay type: ADME; conditions: read-out: Stability
Albumin = Albumin (Homo sapiens, UniProt P02768); experiment: Binding affinity to human serum albumin after 30 mins by fluorescence spectroscopic analysis; assay type: ADME
Albumin, sequence (P02768 whole entry): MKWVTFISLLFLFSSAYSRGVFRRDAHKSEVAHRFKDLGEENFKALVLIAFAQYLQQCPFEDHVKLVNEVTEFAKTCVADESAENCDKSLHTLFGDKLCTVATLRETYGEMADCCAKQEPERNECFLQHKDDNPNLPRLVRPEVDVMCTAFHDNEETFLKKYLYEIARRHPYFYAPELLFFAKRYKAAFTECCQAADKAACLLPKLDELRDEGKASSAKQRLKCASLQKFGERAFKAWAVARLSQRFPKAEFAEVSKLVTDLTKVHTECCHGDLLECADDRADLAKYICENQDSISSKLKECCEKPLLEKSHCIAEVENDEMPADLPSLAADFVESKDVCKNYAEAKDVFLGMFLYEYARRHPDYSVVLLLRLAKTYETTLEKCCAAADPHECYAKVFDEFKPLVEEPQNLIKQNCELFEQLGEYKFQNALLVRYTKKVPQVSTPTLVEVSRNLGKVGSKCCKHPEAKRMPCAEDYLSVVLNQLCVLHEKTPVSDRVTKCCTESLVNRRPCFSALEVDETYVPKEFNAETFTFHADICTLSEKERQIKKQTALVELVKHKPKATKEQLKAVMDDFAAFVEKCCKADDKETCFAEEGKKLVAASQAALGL

[22] = Cytotoxicity against human HeLa cells after 24 hrs; assay type: cell-based
[23] = Cytotoxicity against human HeLa cells after 48 hrs; assay type: cell-based
[24] = Ratio of CC50 for human HeLa cells to MIC for Escherichia coli CCUGT
[25] = Ratio of CC50 for human HeLa cells to MIC for Klebsiella pneumoniae 7023

N=C(N)NCCCCCCCCNCCCCCCCCNC(=N)NCC1CC1.O=C(O)C(F)(F)F.O=C(O)C(F)(F)F.O=C(O)C(F)(F)F
MIC (Acinetobacter baumannii [1]): 4 mg/L
MIC (Aeromonas hydrophila): 8 mg/L
MIC [2]: 32 mg/L
MIC (Escherichia coli): 0.5 mg/L
MIC (Klebsiella pneumoniae [3]): 1 mg/L
MIC (Pseudomonas aeruginosa [4]): 8 mg/L
MIC (Bacillus subtilis): 0.5 mg/L
MIC (Enterococcus faecalis): 1 mg/L
MIC (Staphylococcus aureus [5]): 4 mg/L
MIC [6]: 0.5 mg/L
MIC (Streptococcus pyogenes): < 0.125 mg/L
MIC (Acinetobacter baumannii [7]): 4 mg/L
MIC [8]: 4 mg/L
MIC (Alcaligenes faecalis): 4 mg/L
MIC (Enterobacter cloacae): 2 mg/L
MIC (Klebsiella pneumoniae [9]): 2 mg/L
MIC (Pseudomonas aeruginosa [10]): 8 mg/L
MIC (Pseudomonas aeruginosa [11]): 8 mg/L
MIC [12]: 4 mg/L
MIC (Staphylococcus aureus [13]): 4 mg/L
MIC (Staphylococcus aureus [14]): 4 mg/L
MIC [15]: 2 mg/L
MIC (Staphylococcus warneri): 2 mg/L
MIC (Staphylococcus hominis): 2 mg/L
Papp at 5 h [16]: 9.5 nm/s
Papp at 5 h [17]: 167 nm/s
Papp [18]: 8.8%
Papp [19]: 60.6%
solubility [20]: 0.966 mg/mL
remaining at 1 h [21]: > 99%
Kd (Albumin): 26.5 µM
CC50 at 24 h [22]: 92.6 µM
CC50 at 48 h [23]: 62 µM
Ratio [24]: >=70
Ratio [25]: >=70

Source: ChEMBL document CHEMBL3352312, “Synthesis of linear and cyclic guazatine derivatives endowed with antibacterial activity” (Bioorg Med Chem Lett, 2014)
